Measured values published in ChEMBL document CHEMBL1132231, “New generation dopaminergic agents. 6. Structure-activity relationship studies of a series of 4-(aminoethoxy)indole and 4-(aminoethoxy)indolone derivatives based on the newly discovered 3-hydroxyphenoxyethylamine D2 template” (J Med Chem, 1999).

Tests used:
[1] = molecular target: T1, 5-hydroxytryptamine receptor 1A (Rattus norvegicus, UniProt P19327); test: In vitro binding affinity towards 5-hydroxytryptamine 1A receptor by the displacement of [3H]8-OH-DPAT radioligand in rat hippocampal homogenates; type: tissue-based, Hippocampus
T1 sequence (P19327 whole entry): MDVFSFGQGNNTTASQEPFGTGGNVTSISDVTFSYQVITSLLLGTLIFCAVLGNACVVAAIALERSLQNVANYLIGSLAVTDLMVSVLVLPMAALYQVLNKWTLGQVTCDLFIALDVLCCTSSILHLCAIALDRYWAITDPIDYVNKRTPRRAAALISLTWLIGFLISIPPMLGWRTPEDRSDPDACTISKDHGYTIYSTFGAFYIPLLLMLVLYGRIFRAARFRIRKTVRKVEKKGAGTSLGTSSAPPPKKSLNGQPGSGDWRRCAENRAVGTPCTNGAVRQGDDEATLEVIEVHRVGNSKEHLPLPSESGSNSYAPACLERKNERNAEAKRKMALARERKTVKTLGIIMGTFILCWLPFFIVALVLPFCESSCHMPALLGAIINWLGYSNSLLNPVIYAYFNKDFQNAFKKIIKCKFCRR

[2] = molecular target: T2, Adrenergic receptor alpha-1 (Rattus norvegicus, UniProt P15823+P23944+P43140); test: In vitro binding affinity towards alpha-1 adrenergic receptor by the displacement of [3H]prazosin radioligand in rat cortical homogenates
T2 sequence (P15823 whole entry): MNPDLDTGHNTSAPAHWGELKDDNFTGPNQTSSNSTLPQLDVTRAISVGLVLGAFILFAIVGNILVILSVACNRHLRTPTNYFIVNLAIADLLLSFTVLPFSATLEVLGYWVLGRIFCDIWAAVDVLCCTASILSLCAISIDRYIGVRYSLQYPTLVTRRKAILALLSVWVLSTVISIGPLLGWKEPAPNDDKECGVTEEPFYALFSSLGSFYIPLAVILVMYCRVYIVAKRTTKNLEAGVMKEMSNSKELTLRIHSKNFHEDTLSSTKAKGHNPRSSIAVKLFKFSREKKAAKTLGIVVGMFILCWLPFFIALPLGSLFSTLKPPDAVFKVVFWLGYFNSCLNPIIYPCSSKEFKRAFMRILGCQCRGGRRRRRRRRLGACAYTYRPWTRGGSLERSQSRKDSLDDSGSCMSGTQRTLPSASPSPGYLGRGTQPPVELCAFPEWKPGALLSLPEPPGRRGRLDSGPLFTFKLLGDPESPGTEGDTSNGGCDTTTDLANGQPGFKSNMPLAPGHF
T2 sequence (P23944 whole entry): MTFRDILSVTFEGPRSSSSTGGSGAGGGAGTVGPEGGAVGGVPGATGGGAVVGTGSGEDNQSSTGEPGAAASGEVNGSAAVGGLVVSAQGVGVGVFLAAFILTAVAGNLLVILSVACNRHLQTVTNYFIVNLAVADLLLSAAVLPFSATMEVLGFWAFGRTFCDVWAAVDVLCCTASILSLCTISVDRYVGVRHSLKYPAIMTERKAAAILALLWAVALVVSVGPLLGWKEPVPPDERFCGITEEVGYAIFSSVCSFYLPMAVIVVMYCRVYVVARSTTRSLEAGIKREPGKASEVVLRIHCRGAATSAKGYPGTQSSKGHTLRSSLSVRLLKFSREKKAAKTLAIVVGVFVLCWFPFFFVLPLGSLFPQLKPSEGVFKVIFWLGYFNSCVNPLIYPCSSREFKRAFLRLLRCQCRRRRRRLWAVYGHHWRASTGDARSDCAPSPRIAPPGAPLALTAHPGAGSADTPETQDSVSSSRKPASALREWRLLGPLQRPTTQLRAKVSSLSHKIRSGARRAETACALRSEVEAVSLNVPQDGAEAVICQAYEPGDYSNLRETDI
T2 sequence (P43140 whole entry): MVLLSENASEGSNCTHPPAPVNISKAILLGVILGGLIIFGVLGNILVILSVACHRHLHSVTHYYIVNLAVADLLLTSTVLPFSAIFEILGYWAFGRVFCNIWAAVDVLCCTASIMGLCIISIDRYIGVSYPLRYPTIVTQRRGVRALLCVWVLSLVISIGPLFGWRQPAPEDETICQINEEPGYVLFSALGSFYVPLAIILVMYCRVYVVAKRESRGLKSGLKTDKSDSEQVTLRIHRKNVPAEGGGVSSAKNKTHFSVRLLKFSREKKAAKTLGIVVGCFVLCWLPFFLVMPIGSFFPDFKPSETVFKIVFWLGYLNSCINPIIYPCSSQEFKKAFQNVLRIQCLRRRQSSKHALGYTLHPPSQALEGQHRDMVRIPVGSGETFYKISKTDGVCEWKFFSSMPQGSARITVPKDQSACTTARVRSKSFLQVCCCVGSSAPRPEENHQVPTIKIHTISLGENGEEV
Summary of the method: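 Rat cortical homogenates labelled with [3H]prazosin (0.2 nM), incubated 30 min at 25 °C. Stopped with cold 50 mM Tris pH 7.4, then rapid filtration. Triplicate, at least eight concentrations. Nonlinear regression gave IC50, converted to apparent Ki by Cheng-Prusoff. Means of at least two experiments ± SEM; values without SEM are single determinations.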

[3] = molecular target: T3, D(2) dopamine receptor (Rattus norvegicus, UniProt P61169); test: In vitro high binding affinity towards Dopamine receptor D2 by the displacement of [3H]quinpirole radioligand in rat striatal membranes; type: cell membranes, Membrane
[4] = molecular target: T3, D(2) dopamine receptor; test: In vitro low binding affinity towards Dopamine receptor D2 by the displacement of [3H]spiperone radioligand in rat striatal membranes; type: cell membranes, Membrane
[5] = molecular target: D(2) dopamine receptor (Rattus norvegicus) (UniProt P61169); test: Ratio of Dopamine D2 receptor (low)and Dopamine D2 receptor (high)
Summary of the method: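 Ratio Ki(low)/Ki(high). Ki(low) comes from displacement of 1 nM [3H]spiperone in striatal membranes with 1 mM GppNHp and NaCl, 37 °C for 5 min. […] Both Ki values derived by Cheng-Prusoff from nine concentrations in triplicate; the ratio serves as an estimate of intrinsic activity.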

[6] = molecular target: T2, Adrenergic receptor alpha-1; test: In vitro binding affinity towards Alpha-1 adrenergic receptor by the displacement of [3H]prazosin radioligand in rat cortical homogenates

T3 sequence (P61169 whole entry): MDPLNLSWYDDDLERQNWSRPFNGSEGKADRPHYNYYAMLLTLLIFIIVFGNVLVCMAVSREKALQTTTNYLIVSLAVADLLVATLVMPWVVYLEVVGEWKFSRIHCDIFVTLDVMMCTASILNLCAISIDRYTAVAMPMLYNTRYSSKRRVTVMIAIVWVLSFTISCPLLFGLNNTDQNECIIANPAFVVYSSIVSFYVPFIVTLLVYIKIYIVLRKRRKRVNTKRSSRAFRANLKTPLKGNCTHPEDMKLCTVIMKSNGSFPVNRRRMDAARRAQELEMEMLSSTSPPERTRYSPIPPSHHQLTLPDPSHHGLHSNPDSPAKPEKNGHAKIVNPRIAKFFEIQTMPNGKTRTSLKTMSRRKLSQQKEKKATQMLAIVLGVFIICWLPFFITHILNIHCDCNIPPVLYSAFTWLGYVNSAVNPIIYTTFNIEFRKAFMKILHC
Sequence of D(2) dopamine receptor (Rattus norvegicus) (P61169 whole entry): as above

Structure (SMILES)	Ki [1]	Ki [2]	Ki [3]	Ki [4]	Ratio [5]	Ki [6]
O=C1Cc2c(OCCNCc3ccc(-c4ccccc4)cc3)ccc(Cl)c2N1	0.038 µM	0.268 µM	0.0174 µM	0.0467 µM	3	–
CNCCOc1cccc2c1CC(=O)N2	0.276 µM	1.057 µM	0.002 µM	0.147 µM	74	–
Clc1ccc(OCCNCc2cccs2)c2c(Cl)c[nH]c12	–	–	0.0123 µM	0.0384 µM	3	–
CN(CCOc1ccc(Cl)c2c1CC(=O)N2)Cc1ccccc1	0.008 µM	0.041 µM	0.0026 µM	0.0234 µM	9	–
Cc1ccc(CNCCOc2ccc(Cl)c3c2CC(=O)N3)cc1	1.17 µM	0.334 µM	0.00064 µM	0.0055 µM	9	–
Oc1ccc2c(c1)O[C@@H](CNCc1ccccc1)CN2	–	–	0.0067 µM	0.13 µM	–	–
O=C1Cc2c(OCCN3CCc4ccccc4C3)ccc(F)c2N1	0.025 µM	–	0.00086 µM	0.00502 µM	–	0.128 µM
Oc1cccc(OCCNCc2ccccc2)c1	1.78 µM	5.291 µM	–	0.115 µM	32	–
O=C1Cc2c(OCCNCCCc3c[nH]c4ccccc34)ccc(F)c2N1	0.012 µM	0.026 µM	0.00015 µM	0.00303 µM	20	–
O=C(c1c[nH]c2c(Cl)ccc(OCCNCc3ccccc3)c12)C(F)(F)F	0.051 µM	0.0975 µM	–	–	–	–
NCCOc1cccc2c1CC(=O)N2	0.664 µM	–	0.00693 µM	0.268 µM	–	11.081 µM
O=C1Cc2c(OCCNCc3ccsc3)ccc(F)c2N1	0.024 µM	–	0.00084 µM	0.0178 µM	–	0.039 µM
CCCCNCCOc1ccc(Cl)c2c1CC(=O)N2	–	0.011 µM	0.00084 µM	0.0146 µM	17	–
O=C1Cc2c(OCCN3Cc4ccccc4C3)ccc(F)c2N1	0.013 µM	0.268 µM	0.00208 µM	0.016 µM	7	–
CN(CCOc1cccc2c1CC(=O)N2)Cc1ccccc1	6.26 µM	–	0.00076 µM	0.0496 µM	–	4.829 µM
O=C1Cc2c(OCCNCc3ccc(-c4ccccc4)cc3)ccc(F)c2N1	0.34 µM	–	0.0048 µM	0.0274 µM	–	0.22 µM
c1ccc(CNC[C@H]2CCc3ccc4[nH]ccc4c3O2)cc1	0.0004 µM	–	0.0019 µM	0.0359 µM	–	0.024 µM
O=C1Cc2c(OCCNCc3ccccc3)ccc(Cl)c2N1	2.66 µM	0.35 µM	0.00041 µM	0.0028 µM	7	–
O=C1Cc2c(OCCNCc3ccccc3)ccc(F)c2N1	0.535 µM	–	0.00063 µM	0.0053 µM	–	0.052 µM
CN(CCCC(=O)c1ccc(F)cc1)CCOc1cccc2c1CC(=O)N2	0.253 µM	0.0095 µM	0.0031 µM	0.0241 µM	8	–
Clc1ccc(OCCNCc2ccccc2)c2c(Cl)c[nH]c12	0.219 µM	0.066 µM	0.007 µM	0.0199 µM	3	–
O=C1Cc2c(OCCNCc3cccs3)ccc(F)c2N1	0.039 µM	–	0.00066 µM	0.0218 µM	–	0.032 µM
Clc1ccc(CNCCOc2ccc(Cl)c3[nH]cc(Cl)c23)cc1	–	0.458 µM	0.0771 µM	0.0298 µM	0.4	–
O=C1Cc2c(ccc3c2O[C@@H](CNCc2ccccc2)CC3)N1	0.0085 µM	0.165 µM	0.00014 µM	0.0059 µM	42	–
O=C1Cc2c(OCCNCc3ccc(F)cc3)ccc(Cl)c2N1	6.56 µM	0.431 µM	0.0013 µM	0.0138 µM	11	–

Further lines, results first:

Ki [1]	Ki [2]	Ki [3]	Ki [4]	Ratio [5]	Ki [6]	Structure (SMILES)
0.0019 µM	0.013 µM	0.00023 µM	0.00206 µM	9	–	O=C1Cc2c(cccc2OCCNCCCCc2ccccc2)N1
0.193 µM	0.1385 µM	0.0074 µM	0.0144 µM	2	–	Clc1ccc(OCCNCc2ccccc2)c2cc[nH]c12
0.685 µM	0.229 µM	0.05 µM	0.0595 µM	1	–	Fc1ccc(CNCCOc2ccc(Cl)c3[nH]cc(Cl)c23)cc1
0.059 µM	–	–	–	–	0.005 µM	O=C1Cc2c(OCCNCc3cccs3)ccc(Cl)c2N1
0.121 µM	0.154 µM	0.00063 µM	0.009 µM	14	–	O=C1Cc2c(OCCNCc3ccc4ccccc4c3)ccc(F)c2N1
0.0004 µM	0.0115 µM	0.0053 µM	0.0144 µM	3	–	c1ccc(CCCCNCCOc2cccc3[nH]ccc23)cc1
0.083 µM	–	0.00024 µM	0.00332 µM	–	0.014 µM	O=C1Cc2c(OCCNCc3ccsc3)ccc(Cl)c2N1
1.89 µM	–	0.0014 µM	0.0041 µM	–	0.134 µM	O=C1Cc2c(OCCNCc3ccc(Cl)cc3)ccc(Cl)c2N1
0.625 µM	–	–	–	–	2.899 µM	O=C1Cc2c(OCCNCc3cccc(-c4ccccc4)c3)ccc(F)c2N1
0.041 µM	–	0.00044 µM	0.00285 µM	–	0.085 µM	O=C1Cc2c(OCCN3Cc4ccccc4C3)ccc(Cl)c2N1
0.306 µM	–	0.00021 µM	0.0114 µM	–	1.448 µM	O=C1Cc2c(cccc2OCCNCc2ccccc2)N1
0.017 µM	–	0.00065 µM	0.0056 µM	–	0.38 µM	O=C1Cc2c(OCCNCC3CCCCC3)ccc(F)c2N1
0.025 µM	0.025 µM	0.0121 µM	0.916 µM	76	–	NCCOc1ccc(F)c2c1CC(=O)N2
0.017 µM	0.143 µM	0.00055 µM	0.00427 µM	8	–	O=C1Cc2c(OCCN3CCc4ccccc4C3)ccc(Cl)c2N1
